Consider 26 compounds from ChEMBL document CHEMBL1149149, “Design, synthesis, and biological activity of 1,3-disubstituted ureas as potent inhibitors of the soluble epoxide hydrolase of increased water solubility” (J Med Chem, 2004).

≈ marks a conversion by molar mass, not a printed value.

Data set [1] concerns the target T1, Bifunctional epoxide hydrolase 2 (Homo sapiens, UniProt P34913).
T1 sequence (P34913 whole entry): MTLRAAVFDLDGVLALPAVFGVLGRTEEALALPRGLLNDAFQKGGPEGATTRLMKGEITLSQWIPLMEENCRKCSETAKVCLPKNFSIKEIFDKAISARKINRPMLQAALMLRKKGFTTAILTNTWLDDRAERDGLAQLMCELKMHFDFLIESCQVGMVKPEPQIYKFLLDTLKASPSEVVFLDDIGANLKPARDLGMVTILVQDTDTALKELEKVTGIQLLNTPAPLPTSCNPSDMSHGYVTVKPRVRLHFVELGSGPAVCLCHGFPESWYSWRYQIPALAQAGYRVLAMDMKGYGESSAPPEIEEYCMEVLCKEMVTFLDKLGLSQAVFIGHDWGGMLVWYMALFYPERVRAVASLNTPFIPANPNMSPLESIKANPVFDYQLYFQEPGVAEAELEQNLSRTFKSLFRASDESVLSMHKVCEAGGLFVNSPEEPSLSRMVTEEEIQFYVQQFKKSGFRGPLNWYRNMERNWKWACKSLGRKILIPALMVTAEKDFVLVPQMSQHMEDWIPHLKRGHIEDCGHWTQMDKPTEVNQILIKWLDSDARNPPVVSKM
As to the kind of experiment: Tested for 50 % inhibitory concentration against human soluble epoxide hydrolase (sEH). Summed up: (§1)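 Recombinant sEH was expressed in baculovirus and affinity-purified to at least 97% purity. Enzyme was preincubated with inhibitor for 5 min at 30 °C in 0.1 M sodium phosphate, pH 7.4, with 0.1 mg/mL BSA. Racemic 4-nitrophenyl-trans-2,3-epoxy-3-phenylpropyl carbonate was the substrate (40 µM). 4-Nitrophenolate was read at 405 nm for 1 min. Run in triplicate; IC50 from regression of at least five points.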

The target in data set [2] is T2, Bifunctional epoxide hydrolase 2 (Mus musculus, UniProt P34914).
T2 sequence (P34914 whole entry): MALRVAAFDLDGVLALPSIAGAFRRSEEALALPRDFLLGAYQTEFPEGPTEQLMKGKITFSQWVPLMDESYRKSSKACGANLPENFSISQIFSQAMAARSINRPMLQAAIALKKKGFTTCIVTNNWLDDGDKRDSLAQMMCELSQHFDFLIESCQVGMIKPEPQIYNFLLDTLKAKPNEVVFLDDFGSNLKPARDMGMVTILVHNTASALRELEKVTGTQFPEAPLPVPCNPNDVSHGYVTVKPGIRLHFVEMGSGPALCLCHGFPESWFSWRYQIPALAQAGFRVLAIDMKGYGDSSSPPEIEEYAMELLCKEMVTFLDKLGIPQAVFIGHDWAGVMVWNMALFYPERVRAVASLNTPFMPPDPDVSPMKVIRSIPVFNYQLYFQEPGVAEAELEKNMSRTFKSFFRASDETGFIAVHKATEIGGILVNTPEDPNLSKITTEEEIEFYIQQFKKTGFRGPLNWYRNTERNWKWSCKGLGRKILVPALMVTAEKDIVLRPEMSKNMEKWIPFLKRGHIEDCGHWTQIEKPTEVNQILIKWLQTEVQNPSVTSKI
The data set is described as follows: Tested for 50 % inhibitory concentration against mouse soluble epoxide hydrolase (sEH). The method in brief: as §1

Data set [3] is described as follows: Solubility in sodium phosphate buffer (0.1 M, pH 7.4) at 25 degrees C was determined.
A short description of data set [4]: Partition coefficient (logP). In kind it is physicochemical. The following applies: octanol/water. Summed up: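 Compound dissolved in buffer-saturated octanol, then mixed with octanol-saturated 0.1 M sodium phosphate buffer, pH 7.4. Shaken 24 h at 23 ± 1.5 °C and centrifuged 5 min at 200g. Each phase was quantified by LC-MS/MS, and log P was taken as log [octanol]/[water]. Triplicate analyses.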

In data set [5] the target is T3, Bifunctional epoxide hydrolase 2 (Mus musculus) (UniProt P34914).
T3 sequence (whole entry): T2 sequence (P34914 whole entry)
As to the kind of experiment: Tested for 90 % inhibitory concentration against mouse soluble epoxide hydrolase (sEH). Summed up: (§2)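 Recombinant sEH (human for line 1, mouse for line 2) expressed in baculovirus and affinity-purified to ≥97%. Enzyme was preincubated with inhibitor for 5 min at 30 °C in 0.1 M sodium phosphate, pH 7.4, with 0.1 mg/mL BSA. Racemic 4-nitrophenyl-trans-2,3-epoxy-3-phenylpropyl carbonate (40 µM) was then added, and 4-nitrophenolate was read at 405 nm for 1 min at 30 °C. Assays were run in triplicate.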

Data set [6] has as its target T4, Bifunctional epoxide hydrolase 2 (Homo sapiens) (UniProt P34913).
T4 sequence (whole entry): T1 sequence (P34913 whole entry)
The data set is described as follows: Tested for 90 % inhibitory concentration against human soluble epoxide hydrolase (sEH). Summed up: as §2

The IC50 is the midpoint of a concentration-inhibition curve. The low end stands for inhibition by little substance, the high end for a need for much substance. As to `O=C(NCCCO)NC1CCCCC1`, the IC50 in data set [1] and in data set [2] was over 500000 nM in each case.

Regarding `O=C(O)CNC(=O)NC1CCCCC1`, the IC50 in data set [1] and in data set [2] was over 500000 nM in each case.

Usually solubility stands for the concentration that dissolves in the medium under given conditions. Higher therefore signals a readily soluble substance. What is called logP is the decadic logarithm of the partition coefficient of the neutral form, usually between octanol and water. A low value points to lower lipophilicity. On to `COC(=O)CCCNC(=O)NC12CC3CC(CC(C3)C1)C2`, for which the IC50 worked out at 1600 nM in data set [1] and 100 nM in data set [2]. In addition, the solubility in data set [3] (sodium phosphate buffer) came to 1.6 µg/mL (≈ 5.43 µM). This compound registered a logP in data set [4] of 0.18.

As usually defined, the IC90 is the concentration at which the effect reaches the 90% level. A higher IC90 goes with weaker potency. `CCOC(=O)CCCOC(=O)CCCNC(=O)NC12CC3CC(CC(C3)C1)C2`: the concentration for an effect of 90% (IC90) came to 160 nM in data set [5] and 5000 nM in data set [6].

In the case of `CCOC(=O)Cc1ccc(OC(=O)CCCNC(=O)NC23CC4CC(CC(C4)C2)C3)cc1`, the IC50 in data set [1] is 140 nM; in data set [2] it was 50 nM.

As for `CCOC(=O)CCCCCCCCCCOC(=O)CCCNC(=O)NC12CC3CC(CC(C3)C1)C2`, the results for the IC90 in data set [5] and in data set [6] were 350 nM and 1200 nM, respectively.

Compound `CCCCCCCCCCNC(=O)NC1CCCCC1` gave a solubility in data set [3] (buffer) of 0.44 µg/mL (≈ 1.56 µM). In addition, the logP in data set [4] was determined as 5.44.

With `COCCCNC(=O)NC1CCCCC1`, the values for the half-maximal inhibitory concentration (IC50) in data set [1] and in data set [2] were 6200 nM and 330 nM, respectively.

As for `CCCCCOC(=O)NCCNC(=O)Nc1cccc(Cl)c1`, the IC50 in data set [1] was over 100000 nM.

As for `CCOC(=O)CCCCOC(=O)CCCNC(=O)NC12CC3CC(CC(C3)C1)C2`, the results for the IC90 in data set [5] and in data set [6] were 100 nM and 1500 nM, respectively.

The compound `CCCCCCCCCCNC(=O)NC12CC3CC(CC(C3)C1)C2` returned a solubility in data set [3] (sodium phosphate buffer) of 0.62 µg/mL (≈ 1.85 µM). Moreover, the logP in data set [4] is 5.25.

As for `CCOC(=O)CCCCCCCOC(=O)CCCNC(=O)NC12CC3CC(CC(C3)C1)C2`, the IC90 in data set [5] was 160 nM; in data set [6], 720 nM.

Consider `O=C(O)CCCNC(=O)NC12CC3CC(CC(C3)C1)C2`, for which the IC50 in data set [1] is 37000 nM; in data set [2], 22000 nM. The compound also displayed a solubility in data set [3] (sodium phosphate buffer) of 7.06 µg/mL (≈ 25.2 µM). Further, the logP in data set [4] was found to be 0.14.

Turning to `CCOC(=O)c1ccc(COC(=O)CCCNC(=O)NC23CC4CC(CC(C4)C2)C3)cc1`, the IC50 turned out to be 100 nM in data set [1] and 50 nM in data set [2].

`CCOC(=O)/C=C/c1ccc(OC(=O)CCCNC(=O)NC23CC4CC(CC(C4)C2)C3)cc1`: the results for the concentration for half-maximal inhibition (IC50) in data set [1] and in data set [2] were 200 nM and 50 nM, respectively.

Consider `CCCCCOC(=O)CCCNC(=O)NC12CC3CC(CC(C3)C1)C2`, for which, in data set [3] (sodium phosphate buffer), the solubility amounted to 1.69 µg/mL (≈ 4.82 µM).

Consider `O=C(NCCCCCO)NC1CCCCC1`, for which the IC50 in data set [1] turned out to be 253000 nM; in data set [2] it was 90000 nM.

On to `CCOC(=O)CCOC(=O)CCCNC(=O)NC12CC3CC(CC(C3)C1)C2`, for which the IC90 in data set [5] came to 630 nM; in data set [6], 9000 nM.

In the case of `CCOC(=O)CCCCCCCCCOC(=O)CCCNC(=O)NC12CC3CC(CC(C3)C1)C2`, the IC90 in data set [5] came to 260 nM; in data set [6] it was 680 nM.

With `CCOC(=O)COC(=O)CCCNC(=O)NC12CC3CC(CC(C3)C1)C2`, the IC90 is 110 nM in data set [5] and 9000 nM in data set [6].

On to `CCCCCNC(=O)NCCNC(=O)Nc1cccc(Cl)c1`, for which the IC50 in data set [1] was over 100000 nM.

`CCOC(=O)CCCCCCCCCCCOC(=O)CCCNC(=O)NC12CC3CC(CC(C3)C1)C2`: the figures for the IC90 in data set [5] and in data set [6] were 630 nM and 1800 nM, respectively.

As to `CC(C)=CCCC(C)CCOC(=O)CCCNC(=O)NC12CC3CC(CC(C3)C1)C2` (configuration not stated), the IC50 in data set [1] amounted to 110 nM; in data set [2], 50 nM.

`CCCCCCC(=O)NCCNC(=O)Nc1cccc(Cl)c1` registered an IC50 in data set [1] of over 100000 nM.

Consider `CCCCCOC(=O)CCCNC(=O)NC1CCCCC1`, for which, in data set [3], the concentration in solution (solubility) was 1.51 µg/mL (≈ 5.06 µM). The compound further showed a logP in data set [4] of 0.82.

In the case of `CCCCCCC(O)CCCNC(=O)Nc1cccc(Cl)c1` (configuration not stated), the IC50 in data set [1] was 3100 nM; in data set [2], 140 nM.
